Measurements pooled from the literature.
Compare with care: the assays were run in different laboratories.
FLT3 D835V: Receptor-type tyrosine-protein kinase FLT3 (FLT3, Homo sapiens, UniProt P36888, D835V)
FLT3: Receptor-type tyrosine-protein kinase FLT3 (FLT3, Homo sapiens, UniProt P36888)
FLT3 D835V/ITD: Receptor-type tyrosine-protein kinase FLT3 (FLT3, Homo sapiens, UniProt P36888, D835V/ITD)
FLT3 N841I: Receptor-type tyrosine-protein kinase FLT3 (FLT3, Homo sapiens, UniProt P36888, N841I)
FLT3 D835H: Receptor-type tyrosine-protein kinase FLT3 (FLT3, Homo sapiens, UniProt P36888, D835H)
FLT3 R834Q: Receptor-type tyrosine-protein kinase FLT3 (FLT3, Homo sapiens, UniProt P36888, R834Q)
FLT3 autoinhibited: Receptor-type tyrosine-protein kinase FLT3, autoinhibited (FLT3, Homo sapiens, UniProt P36888)
FLT3 D835Y: Receptor-type tyrosine-protein kinase FLT3 (FLT3, Homo sapiens, UniProt P36888, D835Y)
FLT3 K663Q: Receptor-type tyrosine-protein kinase FLT3 (FLT3, Homo sapiens, UniProt P36888, K663Q)

Structure (SMILES) | target | test | conditions | remaining binding [%]
F[C@@H]1CCN(c2nccc(-c3cnn4ncccc34)n2)C1 | FLT3 D835V | binding | 1 µM | 84
CN(C)C(=O)Cn1cc(-c2nc([C@@](C)(c3ccc(-c4cnc(N)nc4)cc3)C3CC3)no2)cn1 | FLT3 | cell-free assay, competition with immobilised ligand | 1 µM | 97
Cc1cnc(Nc2ccc(C(=O)N3CCC(N4CCCC4)CC3)cc2)nc1-c1cc2ccccc2s1 | FLT3 D835V/ITD | binding, competition with immobilised ligand | 1 µM | 0.9
CCN1CCN(Cc2ccc(C(=O)Nc3ccc(C)c(Oc4ccc5c(c4)CC(=O)N5)c3)cc2C(F)(F)F)CC1 | FLT3 N841I | binding, competition with immobilised ligand | 1 µM | 81
COc1ncc2cc3ccccc3nc2c1C#N | FLT3 D835H | cell-free assay, competition with immobilised ligand | 5 µM | 89
C[C@H](c1cccc(C#N)c1)n1cc(Cl)cc(C(N)=O)c1=N | FLT3 R834Q | cell-free assay, competition with immobilised ligand | 1 µM | 100
C=CC(=O)N1CCC(C(=O)NCC(=O)N2CCN(c3nc(-c4cnc(N)nc4C(F)F)nc(N4CCOCC4)n3)CC2)CC1 | FLT3 autoinhibited | binding, competition with immobilised ligand | 1 µM | 99
NS(=O)(=O)c1cc(NC(=O)C2(c3ccccc3Cl)CC2)ccc1Oc1cccc(Cl)c1 | FLT3 D835Y | cell-free assay, competition with immobilised ligand | 1 µM | 100
O=C(NCCCN1CCOCC1)c1ccc(Nc2ncc(Cl)c(-c3ccc(Cl)s3)n2)cc1 | FLT3 autoinhibited | binding, competition with immobilised ligand | 1 µM | 5.5
N[C@H]1CCN(c2nccc(-c3cnn4ncccc34)n2)C1 | FLT3 N841I | binding | 1 µM | 84
O=C(NCC1CCOCC1)c1n[nH]cc1NC(=O)c1c(F)cccc1F | FLT3 N841I | binding, competition with immobilised ligand | 1 µM | 100
FC(F)(F)Oc1cccc(-c2cnc3ccc(-c4ccncc4)nn23)c1 | FLT3 | cell-free assay, competition with immobilised ligand | 5 µM | 3.6
C[C@H](c1ccc(F)cc1)N(Cc1cccc(C(=O)O)c1)C(=O)c1cnc2ccccc2c1 | FLT3 D835V | cell-free assay, competition with immobilised ligand | 1 µM | 98
Cc1cnn2ncc(-c3ccnc(N(C)C)n3)c2c1 | FLT3 K663Q | binding | 1 µM | 100
C[C@@H](c1ccc(-n2cnc3c(N)ncnc32)cc1)N1CCc2nn(C)c(Cc3ccccc3)c2C1=O | FLT3 autoinhibited | binding, competition with immobilised ligand | 0.1 µM | 84
O=C(c1ccc(Nc2nccc(-c3cc4ccccc4s3)n2)cc1)N1CCC(N2CCCC2)CC1 | FLT3 R834Q | binding, competition with immobilised ligand | 1 µM | 30
COc1ccnn2ncc(-c3ccnc(N(C)C)n3)c12 | FLT3 D835Y | binding | 1 µM | 97
N#Cc1ccccc1CSc1nnc2c(n1)[nH]c1ccccc12 | FLT3 | binding, competition with immobilised ligand | 10 µM | 84

Structure (SMILES) | target | test | conditions | remaining binding [%]
CC(C)CC(=O)N1CCc2nc(-c3ccc(Br)cc3)nc(N(C)Cc3ccccc3)c2C1 | FLT3 K663Q | cell-free assay, competition with immobilised ligand | 0.1 µM | 100
CN(CCCC(F)(F)F)c1nccc(-c2cnn3ncccc23)n1 | FLT3 D835Y | binding | 1 µM | 76
CNC(=O)[C@@H]1CC[C@@H](n2c(-c3ccc4cnccc4c3)nc3ccc(C(=O)NCc4cccc(C(N)=O)c4)cc32)C1 | FLT3 | binding, competition with immobilised ligand | 1 µM | 100
O=C(O)[C@H]1[C@H](Cn2nnc3ccccc3c2=O)CC[C@@H]1C(=O)c1ccc(OCCC2CCOCC2)cc1 | FLT3 R834Q | cell-free assay, competition with immobilised ligand | 1 µM | 96
COc1cnc(Nc2cccc(S(N)(=O)=O)c2)nc1N1CCN(c2ccccc2)C(=O)C1 | FLT3 D835Y | binding, competition with immobilised ligand | 1 µM | 66
O=C(Nc1c[nH]nc1C(=O)NC1CCNCC1)c1cc(F)cc(F)c1 | FLT3 D835Y | binding, competition with immobilised ligand | 1 µM | 89
Nc1ncc2c(n1)-c1c([nH]c3ccc(C#CC4CC4)cc13)CCCC2 | FLT3 | binding, competition with immobilised ligand | 1 µM | 96
O=C(NCCCC1CCCCC1)c1ccc(CNC(=O)c2cnn(-c3ccccc3)c2C(F)(F)F)cc1 | FLT3 R834Q | cell-free assay, competition with immobilised ligand | 0.1 µM | 100
O=C(c1ccc(Nc2ncc(Cl)c(-c3ccc(Cl)s3)n2)cc1)N1CCC(N2CCCC2)CC1 | FLT3 D835V/ITD | binding, competition with immobilised ligand | 1 µM | 1.1
Cc1c(NC(=O)c2cc(C(N)=O)nc3cc(F)ccc23)c(C(F)(F)F)nn1Cc1ccc(C(C)(C)C)cc1 | FLT3 R834Q | cell-free assay, competition with immobilised ligand | 1 µM | 100
O=C(c1ccc(Nc2ncc(Cl)c(-c3cc4ccccc4s3)n2)cc1)N1CCC(N2CCCC2)CC1 | FLT3 D835H | binding, competition with immobilised ligand | 1 µM | 2.4
COc1cnc(Nc2cccc(S(N)(=O)=O)c2)nc1N1CCN(c2ccccc2)CC1 | FLT3 N841I | binding, competition with immobilised ligand | 1 µM | 21
CN1CCN(c2ccc(Nc3nccc(-c4cccc([N+](=O)[O-])c4)n3)cc2C(F)(F)F)CC1 | FLT3 K663Q | binding | 10 µM | 0.2
CN(C)c1nccc(-c2cnn3ncccc23)n1 | FLT3 D835Y | binding | 1 µM | 100
c1cncc(-c2cccc(Nc3nccc(NC4CCCCC4)n3)c2)c1 | FLT3 N841I | binding, competition with immobilised ligand | 10 µM | 1.6
CN1CCN(c2ccc(Nc3nccc(-c4ccccc4)n3)cc2C(F)(F)F)CC1 | FLT3 K663Q | binding | 10 µM | 0.35
O=C(NCCCN1CCOCC1)c1ccc(Nc2nccc(-c3cc4ccccc4s3)n2)cc1 | FLT3 D835H | binding, competition with immobilised ligand | 1 µM | 30
